Target: T1, Adenosine deaminase (Bos taurus) (UniProt P56658)
T1 sequence (whole entry): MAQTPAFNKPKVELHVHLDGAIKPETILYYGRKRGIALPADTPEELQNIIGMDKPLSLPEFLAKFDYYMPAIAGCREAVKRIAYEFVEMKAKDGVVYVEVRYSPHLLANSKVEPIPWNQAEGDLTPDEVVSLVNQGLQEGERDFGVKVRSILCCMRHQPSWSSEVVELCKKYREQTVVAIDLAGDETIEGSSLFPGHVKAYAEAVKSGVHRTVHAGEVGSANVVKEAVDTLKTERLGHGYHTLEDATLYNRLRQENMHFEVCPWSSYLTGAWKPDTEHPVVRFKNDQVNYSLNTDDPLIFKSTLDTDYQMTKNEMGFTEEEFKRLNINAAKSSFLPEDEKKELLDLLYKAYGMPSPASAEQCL
Assay: Relative Vmax value of the compound
In short: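 Deamination rates followed with calf mucosal ADA (EC 3.5.4.4) in buffer solutions; Km and Vmax relative to adenosine as substrate; inhibition (Ki) assessed with adenosine as substrate.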

## Nc1ncnc2c1ncn2[C@@H]1O[C@H](CO)[C@@H](O)[C@H]1O
  Relative Vmax: 1
